Assays:
Type in all cases: functional
Penicillium chrysogenum [1] = assay: Antifungal activity against Penicillium notatum sp. at 500 ug after 24 hrs by paper disc technique; conditions: read-out: IZ
How it was run: (§1)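 Potato dextrose agar plates: sterilized base layer overlaid with seeded medium (cooled to 40 °C, spore suspension from ten-day cultures of A. niger, A. flavus, P. notatum and Rhizopus species added), chilled before use. Disc diffusion, incubation at 28 °C; zone read after 24 h from disc centre. I% = (C − T)/C × 100 (C, zone diameter in check; […]). Fluconazole (500 and 1000 µg/ml) as standard.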

Aspergillus niger [2] = assay: Antifungal activity against Aspergillus niger at 500 ug after 24 hrs by paper disc technique; conditions: read-out: IZ; how it was run: as §1
Aspergillus niger [3] = assay: Antifungal activity against Aspergillus niger at 500 ug after 24 hrs by paper disc technique relative to control; how it was run: as §1
Rhizopus [4] = assay: Antifungal activity against Rhizopus sp. at 1000 ug after 24 hrs by paper disc technique; conditions: read-out: IZ; how it was run: as §1
Aspergillus flavus [5] = assay: Antifungal activity against Aspergillus flavus at 1000 ug after 24 hrs by paper disc technique; conditions: read-out: IZ; how it was run: as §1
Penicillium chrysogenum [6] = assay: Antifungal activity against Penicillium notatum sp. at 1000 ug after 24 hrs by paper disc technique; conditions: read-out: IZ; how it was run: as §1
Rhizopus [7] = assay: Antifungal activity against Rhizopus sp. at 1000 ug after 24 hrs by paper disc technique relative to control; how it was run: as §1
Aspergillus flavus [8] = assay: Antifungal activity against Aspergillus flavus at 500 ug after 24 hrs by paper disc technique; conditions: read-out: IZ; how it was run: as §1
Penicillium chrysogenum [9] = assay: Antifungal activity against Penicillium notatum sp. at 1000 ug after 24 hrs by paper disc technique relative to control; how it was run: as §1
Aspergillus niger [10] = assay: Antifungal activity against Aspergillus niger at 1000 ug after 24 hrs by paper disc technique; conditions: read-out: IZ; how it was run: as §1
Penicillium chrysogenum [11] = assay: Antifungal activity against Penicillium notatum sp. at 500 ug after 24 hrs by paper disc technique relative to control; how it was run: as §1
Rhizopus [12] = assay: Antifungal activity against Rhizopus sp. at 500 ug after 24 hrs by paper disc technique relative to control; how it was run: as §1
Aspergillus flavus [13] = assay: Antifungal activity against Aspergillus flavus at 1000 ug after 24 hrs by paper disc technique relative to control; how it was run: as §1
Aspergillus flavus [14] = assay: Antifungal activity against Aspergillus flavus at 500 ug after 24 hrs by paper disc technique relative to control; how it was run: as §1
Aspergillus niger [15] = assay: Antifungal activity against Aspergillus niger at 1000 ug after 24 hrs by paper disc technique relative to control; how it was run: as §1
Rhizopus [16] = assay: Antifungal activity against Rhizopus sp. at 500 ug after 24 hrs by paper disc technique; conditions: read-out: IZ; how it was run: as §1

| Structure (SMILES) | zone of inhibition at 500 µg/disc (Penicillium chrysogenum [1]) [mm] | zone of inhibition at 500 µg/disc (Aspergillus niger [2]) [mm] | Activity (Aspergillus niger [3]) [%] | zone of inhibition at 1000 µg/disc (Rhizopus [4]) [mm] | zone of inhibition at 1000 µg/disc (Aspergillus flavus [5]) [mm] | zone of inhibition at 1000 µg/disc (Penicillium chrysogenum [6]) [mm] | Activity (Rhizopus [7]) [%] | zone of inhibition at 500 µg/disc (Aspergillus flavus [8]) [mm] | Activity (Penicillium chrysogenum [9]) [%] | zone of inhibition at 1000 µg/disc (Aspergillus niger [10]) [mm] | Activity (Penicillium chrysogenum [11]) [%] | Activity (Rhizopus [12]) [%] | Activity (Aspergillus flavus [13]) [%] | Activity (Aspergillus flavus [14]) [%] | Activity (Aspergillus niger [15]) [%] | zone of inhibition at 500 µg/disc (Rhizopus [16]) [mm] |
| --- | --- | --- | --- | --- | --- | --- | --- | --- | --- | --- | --- | --- | --- | --- | --- | --- |
| O=[N+]([O-])c1ccc(-c2nnc3n2N=Cc2cc4ccccc4nc2N3)cc1 | 43 | 22 | 33.33 | 26 | 36 | 52 | 43.33 | 36 | 86.66 | 38 | 71.66 | 41.66 | 60 | 60 | 63.33 | 25 |
| Cc1ccc2nc3c(cc2c1)C=Nn1c(nnc1-c1ccccc1Cl)N3 | 44 | 24 | 40 | 32 | 32 | 42 | 53.33 | 42 | 70 | 43 | 73.33 | 46.66 | 53.33 | 70.66 | 71.66 | 28 |
| Cc1ccc2nc3c(cc2c1)C=Nn1c(nnc1-c1ccc([N+](=O)[O-])cc1)N3 | 48 | 34 | 56.66 | 30 | 49 | 42 | 50 | 43 | 70 | 40 | 80 | 33.33 | 81.66 | 71.66 | 66.66 | 20 |
| C1=Nn2c(nnc2-c2ccccc2)Nc2nc3ccccc3cc21 | 44 | 39 | 53.33 | 30 | 45 | 54 | 50 | 32 | 90 | 43 | 73.33 | 50 | 70 | 53.33 | 71.66 | 30 |
| OC(Cn1cncn1)(Cn1cncn1)c1ccc(F)cc1F [FLUCONAZOLE] | 52 | 42 | 70 | 42 | 42 | 54 | 70 | 35 | 90 | 48 | 86.66 | 63.33 | 70 | 58.33 | 80 | 38 |
